Test results: ChEMBL document CHEMBL2157922, “Synthesis and antifungal activity of diverse C-2 pyridinyl and pyridinylvinyl substituted quinolines” (2012)
Converted amounts (≈) assume the structure as drawn. One block for each compound: values may come before it.

Tests used:
Aspergillus niger = assay: Antifungal activity against Aspergillus niger ATCC 9029 after 48 hrs by broth microdilution technique; type: functional; conditions: ATCC 9029, 48 h
How it was run: (§1)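 Moulds and dermatophytes were run by CLSI broth microdilution in MOPS-buffered RPMI-1640 at pH 7.0. Aspergillus was incubated at 30 °C and dermatophytes at 28–30 °C, in a moist, dark chamber. MIC100, the lowest concentration with no visible growth, was read visually at a time set by growth of the control fungus.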

Candida albicans [1] = assay: Antifungal activity against Candida albicans ATCC 10231 after 48 hrs by broth microdilution technique; type: functional; conditions: ATCC 10231, 48 h
How it was run: (§2)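 Yeasts were tested by CLSI broth microdilution in RPMI-1640 buffered to pH 7.0 with MOPS, with compound from 250 down to 0.98 in DMSO stocks. Trays were held at 30 °C in a moist, dark chamber. MIC100, the lowest concentration giving total visual inhibition against the growth control, was read by eye at 48 h.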

[2] = system: Trichophyton mentagrophytes; assay: Antifungal activity against Trichophyton mentagrophytes ATCC 9972 after 48 hrs by broth microdilution technique; type: functional; conditions: ATCC 9972, 48 h; how it was run: as §1
Aspergillus flavus = assay: Antifungal activity against Aspergillus flavus ATCC 9170 after 48 hrs by broth microdilution technique; type: functional; conditions: ATCC 9170, 48 h; how it was run: as §1
Saccharomyces cerevisiae = assay: Antifungal activity against Saccharomyces cerevisiae ATCC 9763 after 48 hrs by broth microdilution technique; type: functional; conditions: ATCC 9763, 48 h; how it was run: as §2
Trichophyton rubrum = assay: Antifungal activity against Trichophyton rubrum CCC 113 after 48 hrs by broth microdilution technique; type: functional; conditions: CCC 113, 48 h
Cryptococcus neoformans [3] = assay: Antifungal activity against Cryptococcus neoformans ATCC 32264 after 48 hrs by broth microdilution technique; type: functional; conditions: ATCC 32264, 48 h; how it was run: as §2
Aspergillus fumigatus = assay: Antifungal activity against Aspergillus fumigatus ATCC 26934 after 48 hrs by broth microdilution technique; type: functional; conditions: ATCC 26934, 48 h; how it was run: as §1
Nannizzia gypsea = assay: Antifungal activity against Microsporum gypseum CCC 115 after 48 hrs by broth microdilution technique; type: functional; conditions: CCC 115, 48 h; how it was run: as §1
Candida parapsilosis = assay: Antifungal activity against Candida parapsilosis CCC 124 after 48 hrs by broth microdilution technique; type: functional; conditions: Lodderomyces parapsilosis, CCC 124, 48 h
Candida albicans [4] = assay: Antifungal activity against Candida albicans CCC 129 after 48 hrs by broth microdilution technique; type: functional; conditions: CCC 129, 48 h
Candida albicans [5] = assay: Antifungal activity against Candida albicans CCC 125 after 48 hrs by broth microdilution technique; type: functional; conditions: CCC 125, 48 h
Candida albicans [6] = assay: Antifungal activity against Candida albicans CCC 128 after 48 hrs by broth microdilution technique; type: functional; conditions: CCC 128, 48 h
Cryptococcus neoformans [7] = assay: Antifungal activity against Cryptococcus neoformans IM 00319 after 48 hrs by broth microdilution technique; type: functional; conditions: IM 00319, 48 h
How it was run: (§3)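 C. neoformans was tested by 96-well RPMI-1640 microdilution, with DMSO-matched growth and sterility control wells. Plates were incubated 48 h at 30 °C in a moist, dark chamber and read at OD405. % inhibition = 100 − (CTW − SCW)/(GCW − SCW), in duplicate. For the clinical isolates, MIC80 and MIC50 are the lowest concentrations giving 80% and 50% inhibition.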

Candida albicans [8] = assay: Antifungal activity against Candida albicans CCC 127 after 48 hrs by broth microdilution technique; type: functional; conditions: CCC 127, 48 h
Candida tropicalis = assay: Antifungal activity against Candida tropicalis CCC 131 after 48 hrs by broth microdilution technique; type: functional; conditions: CCC 131, 48 h
Cryptococcus neoformans [9] = assay: Antifungal activity against Cryptococcus neoformans IM 983036 after 48 hrs by broth microdilution technique; type: functional; conditions: IM 983036, 48 h; how it was run: as §3
Candida albicans [10] = assay: Antifungal activity against Candida albicans CCC 130 after 24 hrs by broth microdilution technique; conditions: CCC 130, 24 h
Candida albicans [11] = assay: Antifungal activity against Candida albicans CCC 126 after 48 hrs by broth microdilution technique; type: functional; conditions: CCC 126, 48 h
Cryptococcus neoformans [12] = assay: Antifungal activity against Cryptococcus neoformans IM 983040 after 48 hrs by broth microdilution technique; type: functional; conditions: IM 983040, 48 h; how it was run: as §3
Candida albicans [13] = assay: Antifungal activity against Candida albicans ATCC 10231 at 31.2 ug/ml after 24 hrs; type: functional; conditions: ATCC 10231, 24 h
How it was run: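 C. albicans was grown in 96-well RPMI-1640 broth microdilution with compound wells diluted from DMSO stocks. Growth wells with matched DMSO and sterility wells were included. After 24 h at 30 °C in a moist, dark chamber, OD405 was read. % inhibition = 100 − (CTW − SCW)/(GCW − SCW) OD, done in duplicate.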

Cryptococcus neoformans [14] = assay: Antifungal activity against Cryptococcus neoformans IM 972724 after 48 hrs by broth microdilution technique; type: functional; conditions: IM 972724, 48 h; how it was run: as §3
Pichia kudriavzevii = assay: Antifungal activity against Candida krusei CCC 117 after 48 hrs by broth microdilution technique; type: functional; conditions: CCC 117, 48 h
Candida albicans [15] = assay: Antifungal activity against Candida albicans CCC 130 after 48 hrs by broth microdilution technique; type: functional; conditions: CCC 130, 48 h
Nakaseomyces glabratus = assay: Antifungal activity against Candida glabrata CCC 115 after 48 hrs by broth microdilution technique; type: functional; conditions: CCC 115, 48 h
Cryptococcus neoformans [16] = assay: Antifungal activity against Cryptococcus neoformans IM 042074 after 48 hrs by broth microdilution technique; type: functional; conditions: IM 042074, 48 h; how it was run: as §3
Cryptococcus neoformans [17] = assay: Antifungal activity against Cryptococcus neoformans IM 972751 after 48 hrs by broth microdilution technique; type: functional; conditions: IM 972751, 48 h; how it was run: as §3

MIC (Aspergillus niger): 1.96 µg/mL (≈ 6.73 µM)
MIC (Candida albicans [1]): 1.95 µg/mL (≈ 6.69 µM)
MIC [2]: 0.03 µg/mL (≈ 0.103 µM)
MIC (Aspergillus flavus): 0.98 µg/mL (≈ 3.36 µM)
MIC (Saccharomyces cerevisiae): 3.9 µg/mL (≈ 13.4 µM)
MIC (Trichophyton rubrum): 0.01 µg/mL (≈ 0.0343 µM)
MIC (Cryptococcus neoformans [3]): 0.49 µg/mL (≈ 1.68 µM)
MIC (Aspergillus fumigatus): 0.98 µg/mL (≈ 3.36 µM)
MIC (Nannizzia gypsea): 0.04 µg/mL (≈ 0.137 µM)
Structure (SMILES): CN(C/C=C/C#CC(C)(C)C)Cc1cccc2ccccc12 [TERBINAFINE]

MIC50 (Candida parapsilosis): > 250 µg/mL
MIC80 (Candida parapsilosis): > 250 µg/mL
MIC50 (Candida albicans [4]): 31.2 µg/mL (≈ 117 µM)
MIC80 (Candida albicans [4]): 62.5 µg/mL (≈ 234 µM)
MIC50 (Candida albicans [5]): 31.2 µg/mL (≈ 117 µM)
MIC80 (Candida albicans [5]): 125 µg/mL (≈ 469 µM)
MIC50 (Candida albicans [6]): 62.5 µg/mL (≈ 234 µM)
MIC80 (Candida albicans [6]): 125 µg/mL (≈ 469 µM)
MIC (Aspergillus niger): 250 µg/mL (≈ 937 µM)
MIC50 (Cryptococcus neoformans [7]): 31.2 µg/mL (≈ 117 µM)
MIC80 (Cryptococcus neoformans [7]): 62.5 µg/mL (≈ 234 µM)
MIC50 (Candida albicans [8]): 31.2 µg/mL (≈ 117 µM)
MIC80 (Candida albicans [8]): 62.5 µg/mL (≈ 234 µM)
MIC (Candida albicans [1]): 125 µg/mL (≈ 469 µM)
MIC50 (Candida albicans [1]): 15.6 µg/mL (≈ 58.5 µM)
MIC80 (Candida albicans [1]): 31.2 µg/mL (≈ 117 µM)
MIC [2]: 62 µg/mL (≈ 232 µM)
MIC50 (Candida tropicalis): 31.2 µg/mL (≈ 117 µM)
MIC80 (Candida tropicalis): 125 µg/mL (≈ 469 µM)
MIC50 (Cryptococcus neoformans [9]): 7.8 µg/mL (≈ 29.2 µM)
MIC80 (Cryptococcus neoformans [9]): 62.5 µg/mL (≈ 234 µM)
MIC (Aspergillus flavus): 250 µg/mL (≈ 937 µM)
MIC50 (Candida albicans [10]): 31.2 µg/mL (≈ 117 µM)
MIC (Saccharomyces cerevisiae): 125 µg/mL (≈ 469 µM)
MIC50 (Candida albicans [11]): 31.2 µg/mL (≈ 117 µM)
MIC80 (Candida albicans [11]): 62.5 µg/mL (≈ 234 µM)
MIC (Trichophyton rubrum): 62 µg/mL (≈ 232 µM)
MIC50 (Cryptococcus neoformans [12]): 15.6 µg/mL (≈ 58.5 µM)
MIC80 (Cryptococcus neoformans [12]): 62.5 µg/mL (≈ 234 µM)
MIC (Cryptococcus neoformans [3]): 125 µg/mL (≈ 469 µM)
MIC50 (Cryptococcus neoformans [3]): 15.6 µg/mL (≈ 58.5 µM)
MIC80 (Cryptococcus neoformans [3]): 31.2 µg/mL (≈ 117 µM)
MIC (Aspergillus fumigatus): 250 µg/mL (≈ 937 µM)
MIC50 (Cryptococcus neoformans [14]): 31.2 µg/mL (≈ 117 µM)
MIC80 (Cryptococcus neoformans [14]): 62.5 µg/mL (≈ 234 µM)
MIC50 (Pichia kudriavzevii): > 250 µg/mL
MIC80 (Pichia kudriavzevii): > 250 µg/mL
MIC80 (Candida albicans [15]): 62.5 µg/mL (≈ 234 µM)
MIC50 (Nakaseomyces glabratus): > 250 µg/mL
MIC80 (Nakaseomyces glabratus): > 250 µg/mL
MIC50 (Cryptococcus neoformans [16]): 15.6 µg/mL (≈ 58.5 µM)
MIC80 (Cryptococcus neoformans [16]): 62.5 µg/mL (≈ 234 µM)
MIC50 (Cryptococcus neoformans [17]): 15.6 µg/mL (≈ 58.5 µM)
MIC80 (Cryptococcus neoformans [17]): 31.2 µg/mL (≈ 117 µM)
MIC (Nannizzia gypsea): 62 µg/mL (≈ 232 µM)
Structure (SMILES): Clc1ccc2nc(/C=C/c3ccncc3)ccc2c1
MFC (Aspergillus niger): > 250 µg/mL
MFC (Candida albicans [1]): > 250 µg/mL
MFC [2]: 125 µg/mL (≈ 469 µM)
MFC (Aspergillus flavus): > 250 µg/mL
MFC (Saccharomyces cerevisiae): > 250 µg/mL
MFC (Trichophyton rubrum): 125 µg/mL (≈ 469 µM)
MFC (Cryptococcus neoformans [3]): 250 µg/mL (≈ 937 µM)
MFC (Aspergillus fumigatus): > 250 µg/mL
inhibition at 31.2 µg/mL (Candida albicans [13]): 80%
MFC (Nannizzia gypsea): 125 µg/mL (≈ 469 µM)

MIC (Aspergillus niger): > 250 µg/mL
MIC (Candida albicans [1]): > 250 µg/mL
MIC [2]: 62 µg/mL (≈ 258 µM)
MIC (Aspergillus flavus): > 250 µg/mL
MIC (Saccharomyces cerevisiae): > 250 µg/mL
MIC (Trichophyton rubrum): 31 µg/mL (≈ 129 µM)
MIC (Cryptococcus neoformans [3]): 125 µg/mL (≈ 519 µM)
MIC (Aspergillus fumigatus): > 250 µg/mL
MIC (Nannizzia gypsea): 31 µg/mL (≈ 129 µM)
Structure (SMILES): Clc1cccc2ccc(-c3ccncc3)nc12
MFC [2]: 125 µg/mL (≈ 519 µM)
MFC (Trichophyton rubrum): 62 µg/mL (≈ 258 µM)
MFC (Cryptococcus neoformans [3]): 250 µg/mL (≈ 1040 µM)
MFC (Nannizzia gypsea): 62 µg/mL (≈ 258 µM)
